Calls of active or inactive are those of the source. No cut-off for these calls is given here. Bounds are passed on as bounds.

The values that follow come from ChEMBL document CHEMBL2150901, “Synthesis and biological activity of tricyclic cycloalkylimidazo-, pyrimido- and diazepinopurinediones” (Eur J Med Chem, 2011).

The target in series [1] is T1, Adenosine receptor A1 (Rattus norvegicus, UniProt P25099).
T1 sequence (P25099 whole entry): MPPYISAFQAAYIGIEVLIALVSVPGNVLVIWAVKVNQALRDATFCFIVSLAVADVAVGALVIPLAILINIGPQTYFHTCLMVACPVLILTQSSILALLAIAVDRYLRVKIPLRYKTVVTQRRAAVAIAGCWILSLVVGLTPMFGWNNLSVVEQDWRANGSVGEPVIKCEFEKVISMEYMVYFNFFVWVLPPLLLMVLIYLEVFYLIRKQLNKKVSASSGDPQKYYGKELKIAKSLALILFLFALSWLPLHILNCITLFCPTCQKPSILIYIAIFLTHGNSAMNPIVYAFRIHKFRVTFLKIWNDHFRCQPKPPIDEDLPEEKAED
In words: Displacement of [3H]CPX from adenosine A1 receptor in rat brain cortical membrane. The class given is cell membranes.

Series [2] addresses T2, Adenosine receptor A2b (Homo sapiens, UniProt P29275).
T2 sequence (P29275 whole entry): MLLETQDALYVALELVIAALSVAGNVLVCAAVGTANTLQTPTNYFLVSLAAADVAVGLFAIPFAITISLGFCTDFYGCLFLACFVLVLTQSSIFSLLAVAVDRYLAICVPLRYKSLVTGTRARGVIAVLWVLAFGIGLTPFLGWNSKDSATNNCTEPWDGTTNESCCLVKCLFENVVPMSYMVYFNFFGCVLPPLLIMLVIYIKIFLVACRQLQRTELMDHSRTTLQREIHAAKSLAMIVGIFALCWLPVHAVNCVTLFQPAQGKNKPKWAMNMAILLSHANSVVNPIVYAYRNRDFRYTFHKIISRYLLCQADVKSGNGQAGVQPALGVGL
In words: Displacement of [3H]MRS-1754 from human recombinant adenosine A2B receptor expressed in HEK293 cells. Format: cell-based.

Series [3] addresses T3, Adenosine receptor A3 (Homo sapiens, UniProt P0DMS8).
T3 sequence (P0DMS8 whole entry): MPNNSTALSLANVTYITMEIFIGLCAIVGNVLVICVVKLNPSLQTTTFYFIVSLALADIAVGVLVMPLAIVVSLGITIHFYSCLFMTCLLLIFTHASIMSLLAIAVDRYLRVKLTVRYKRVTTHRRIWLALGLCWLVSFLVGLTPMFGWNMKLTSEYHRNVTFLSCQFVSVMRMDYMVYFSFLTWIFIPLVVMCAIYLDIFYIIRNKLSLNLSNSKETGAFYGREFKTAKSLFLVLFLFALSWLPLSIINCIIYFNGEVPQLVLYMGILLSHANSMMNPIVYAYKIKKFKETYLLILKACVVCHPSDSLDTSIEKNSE
In words: Displacement of [125I]AB-MECA from human adenosine A3 receptor expressed in HEK293 cells. The class given is cell-based.

Series [4] addresses T4, Adenosine receptor A2a (Rattus norvegicus, UniProt P30543). In words: Displacement of [125I]ZM241385 from adenosine A2A receptor in rat brain striatum membrane. Format: cell membranes.
The test system of series [5] is Mus musculus. In words: Anticonvulsant activity in F1 albino mouse assessed as protection against subcutaneous pentylenetetrazole-induced seizures at 100 mg/kg, ip after 0.5 hrs. Format: functional, organism-based. Details: dose 100 mg/kg. The procedure, abridged: (§1)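 Male albino F-1 mice (18–25 g), groups of 1–5 (rotorod 2–8). Compound given ip as a suspension in 0.5% methylcellulose at 30, 100 and 300 mg/kg. Seizures by maximal electroshock or subcutaneous pentylenetetrazole; neurotoxicity by rotorod. Read at 0.5 and 4 h, with some at 0.25, 1 and 2 h. Value is the minimum active dose, with protected (or toxic)/tested animals.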

The species entered for series [6] is Rattus norvegicus. Kind of series: Selectivity ratio of Ki for adenosine A1 receptor in rat brain cortical membrane to Ki for adenosine A2A receptor in rat brain striatal membrane. The class given is cell membranes. The procedure, abridged: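 Ki ratios from radioligand competition binding. Rat A1 used brain cortical membranes and rat A2A used brain striatal membranes. Human A1 and A2A used membranes of CHO cells expressing the receptors. A1 radioligand [³H]CCPA; A2A radioligand [³H]MSX-2. Potent compounds were tested at 6–7 concentrations spanning 3 orders of magnitude.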

For series [7], the system named is Mus musculus. Kind of series: Neurotoxicity in F1 albino mouse assessed as minimal motor impairment at 300 mg/kg, ip after 1 hr by rotorod test. Details: dose 300 mg/kg, route intraperitoneal. The note with it: in vivo. The class given is toxicity, organism-based. The procedure, abridged:
as §1

In series [8] the test system is Mus musculus. Kind of series: Anticonvulsant activity in F1 albino mouse assessed as protection against maximal electroshock-induced seizures at 300 mg/kg, ip after 4 hrs. Format: functional, organism-based. Details: dose 300 mg/kg. The procedure, abridged: as §1
Series [9] deals with Rattus norvegicus. In words: Anticonvulsant activity in Sprague-Dawley albino rat assessed as protection against maximal electroshock-induced seizures at 30 mg/kg, po after 2 hrs. Format: functional, organism-based. Details: dose 30 mg/kg. The procedure, abridged:
(§2)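 Male Sprague-Dawley albino rats (100–150 g), groups of 4. Oral suspension in 0.5% methylcellulose/water. Protection assessed by maximal electroshock or subcutaneous pentylenetetrazole; motor impairment by rotorod. Time points 0.25–4 h. Value is protected (or toxic)/tested animals.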

The subject of series [10] is Mus musculus. In words: Anticonvulsant activity in F1 albino mouse assessed as protection against maximal electroshock-induced seizures at 100 mg/kg, ip after 0.5 hrs. The class given is functional, organism-based. Details: dose 100 mg/kg. The procedure, abridged: as §1
For series [11], the system named is Rattus norvegicus. Kind of series: Anticonvulsant activity in Sprague-Dawley albino rat assessed as protection against subcutaneous pentylenetetrazole-induced seizures at 50 mg/kg, po after 1 hr. The class given is functional, organism-based. Details: dose 50 mg/kg. The procedure, abridged:
as §2

Series [12] concerns the target T4, Adenosine receptor A2a. In words: Displacement of [3H]MSX-2 from adenosine A2A receptor in rat brain striatal membrane. Format: cell membranes.
In series [13] the test system is Rattus norvegicus. In words: Neurotoxicity in Sprague-Dawley albino rat assessed as minimal motor impairment at 30 mg/kg, po after 0.25 hrs by rotorod test. Particulars: in vivo. The class given is toxicity, organism-based. Details: dose 30 mg/kg, route oral. The procedure, abridged: as §2
Series [14] relates to Mus musculus. In words: Neurotoxicity in F1 albino mouse assessed as minimal motor impairment at 300 mg/kg, ip after 4 hrs by rotorod test. Format: toxicity, organism-based. Details: dose 300 mg/kg, route intraperitoneal. The note with it: in vivo. The procedure, abridged: as §1
The test system of series [15] is Rattus norvegicus. Kind of series: Neurotoxicity in Sprague-Dawley albino rat assessed as minimal motor impairment at 30 mg/kg, po after 4 hrs by rotorod test. Details: dose 30 mg/kg, route oral. Particulars: in vivo. Format: toxicity, organism-based. The procedure, abridged: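 Male Sprague-Dawley albino rats (100–150 g), groups of 4, dosed orally with a suspension in 0.5% methylcellulose/water. Neurotoxicity was scored as minimal motor impairment on the rotorod at 0.25, 0.5, 1 and 4 h. Results are reported as animals showing toxicity per animals tested.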

In series [16] the test system is Rattus norvegicus. In words: Anticonvulsant activity in Sprague-Dawley albino rat assessed as protection against maximal electroshock-induced seizures at 30 mg/kg, po after 0.5 hrs. The class given is functional, organism-based. Details: dose 30 mg/kg. The procedure, abridged: as §2
The test system of series [17] is Mus musculus. Kind of series: Anticonvulsant activity in F1 albino mouse assessed as protection against subcutaneous pentylenetetrazole-induced seizures at 300 mg/kg, ip after 0.25 hrs. Format: functional, organism-based. Details: dose 300 mg/kg. The procedure, abridged:
as §1

The target in series [18] is T1, Adenosine receptor A1. In words: Displacement of [3H]CCPA from adenosine A1 receptor in rat brain cortical membrane. Format: cell membranes.
Series [19] concerns Rattus norvegicus. Kind of series: Anticonvulsant activity in Sprague-Dawley albino rat assessed as protection against subcutaneous pentylenetetrazole-induced seizures at 50 mg/kg, po after 2 hrs. Format: functional, organism-based. Details: dose 50 mg/kg. The procedure, abridged: as §2
Series [20] relates to Rattus norvegicus. In words: Anticonvulsant activity in Sprague-Dawley albino rat assessed as protection against subcutaneous pentylenetetrazole-induced seizures at 50 mg/kg, po after 4 hrs. The class given is functional, organism-based. Details: dose 50 mg/kg. The procedure, abridged:
as §2

Series [21] concerns Mus musculus. In words: Anticonvulsant activity in F1 albino mouse assessed as protection against maximal electroshock-induced seizures at 300 mg/kg, ip after 1 hr. Format: functional, organism-based. Details: dose 300 mg/kg. The procedure, abridged: as §1
Series [22] concerns Rattus norvegicus. In words: Anticonvulsant activity in Sprague-Dawley albino rat assessed as protection against maximal electroshock-induced seizures at 30 mg/kg, po after 1 hr. Format: functional, organism-based. Details: dose 30 mg/kg. The procedure, abridged:
as §2

For series [23], the system named is Mus musculus. Kind of series: Anticonvulsant activity in F1 albino mouse assessed as protection against subcutaneous pentylenetetrazole-induced seizures at 300 mg/kg, ip after 4 hrs. Format: functional, organism-based. Details: dose 300 mg/kg. The procedure, abridged:
as §1

The subject of series [24] is Mus musculus. Kind of series: Neurotoxicity in F1 albino mouse assessed as minimal motor impairment at 300 mg/kg, ip after 0.5 hrs by rotorod test. The class given is toxicity, organism-based. Details: dose 300 mg/kg, route intraperitoneal. The note with it: in vivo. The procedure, abridged:
as §1

Series [25] deals with Mus musculus. Kind of series: Neurotoxicity in F1 albino mouse assessed as minimal motor impairment at 300 mg/kg, ip after 0.25 hrs by rotorod test. Format: toxicity, organism-based. Details: dose 300 mg/kg, route intraperitoneal. The note with it: in vivo. The procedure, abridged:
as §1

The test system of series [26] is Mus musculus. Kind of series: Anticonvulsant activity in F1 albino mouse assessed as protection against maximal electroshock-induced seizures at 300 mg/kg, ip after 0.25 hrs. The class given is functional, organism-based. Details: dose 300 mg/kg. The procedure, abridged: as §1
Series [27] relates to Rattus norvegicus. Kind of series: Anticonvulsant activity in Sprague-Dawley albino rat assessed as protection against maximal electroshock-induced seizures at 30 mg/kg, po after 4 hrs. The class given is functional, organism-based. Details: dose 30 mg/kg. The procedure, abridged: as §2
The subject of series [28] is Rattus norvegicus. Kind of series: Anticonvulsant activity in Sprague-Dawley albino rat assessed as protection against subcutaneous pentylenetetrazole-induced seizures at 50 mg/kg, po after 0.5 hrs. The class given is functional, organism-based. Details: dose 50 mg/kg. The procedure, abridged:
as §2

Series [29] concerns Rattus norvegicus. Kind of series: Neurotoxicity in Sprague-Dawley albino rat assessed as minimal motor impairment at 30 mg/kg, po after 1 hr by rotorod test. Details: dose 30 mg/kg, route oral. Format: toxicity, organism-based. The note with it: in vivo. The procedure, abridged: as §2
The test system of series [30] is Rattus norvegicus. In words: Neurotoxicity in Sprague-Dawley albino rat assessed as minimal motor impairment at 30 mg/kg, po after 0.5 hrs by rotorod test. Details: dose 30 mg/kg, route oral. Particulars: in vivo. The class given is toxicity, organism-based. The procedure, abridged:
as §2

Series [31] relates to Rattus norvegicus. Kind of series: Anticonvulsant activity in Sprague-Dawley albino rat assessed as protection against subcutaneous pentylenetetrazole-induced seizures at 50 mg/kg, po after 0.25 hrs. The class given is functional, organism-based. Details: dose 50 mg/kg. The procedure, abridged: as §2
The subject of series [32] is Mus musculus. In words: Anticonvulsant activity in F1 albino mouse assessed as protection against subcutaneous pentylenetetrazole-induced seizures at 300 mg/kg, ip after 1 hr. Format: functional, organism-based. Details: dose 300 mg/kg. The procedure, abridged: as §1

T4 sequence (P30543 whole entry): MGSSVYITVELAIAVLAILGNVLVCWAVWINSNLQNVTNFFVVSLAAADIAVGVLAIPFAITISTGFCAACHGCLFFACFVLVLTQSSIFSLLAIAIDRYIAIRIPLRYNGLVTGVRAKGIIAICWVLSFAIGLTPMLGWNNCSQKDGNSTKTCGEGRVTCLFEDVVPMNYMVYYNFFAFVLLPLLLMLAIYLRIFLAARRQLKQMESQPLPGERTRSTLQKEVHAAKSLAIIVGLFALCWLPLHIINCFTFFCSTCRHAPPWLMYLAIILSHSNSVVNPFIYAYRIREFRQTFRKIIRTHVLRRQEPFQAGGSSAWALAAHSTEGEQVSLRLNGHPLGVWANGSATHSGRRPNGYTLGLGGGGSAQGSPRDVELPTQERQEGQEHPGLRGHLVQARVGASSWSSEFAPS

Take `CCCn1c(=O)c2[nH]c(C3C4CC5OC(=O)C3C5C4)nc2n(CCC)c1=O` (configuration not stated): the Ki in series [1] is 0.3 nM; in [2] it was 1540 nM; in [3], above 10000 nM; in series [4], 269 nM.
For the compound `C[C@@H](C1CCCCC1)N1CCCn2c1nc1c2c(=O)n(C)c(=O)n1C`, the outcome in series [5], in series [8], in series [9], in [11], in [16] and in series [17] was inactive. Also, the result in series [19], in [20], in [21], in [23], in [26] and in [27] was inactive. In addition, the outcome in [28], in series [31] and in [32] was inactive. For the same compound, the Ratio Ki in series [6] was 13. The Activity entry in series [7], in series [13], in series [14], in series [15], in [24] and in series [25] was “Non-toxic” in each case. Further, the Activity result in series [29] and in series [30] was “Non-toxic” each time. In addition, the outcome in series [10] and in series [22] was Active. Besides, the Ki came out at 887 nM in series [12] and 11900 nM in series [18].
